Laboratory results: ChEMBL document CHEMBL1123290, “Synthesis, antimalarial activity, and quantitative structure-activity relationships of tebuquine and a series of related 5-[(7-chloro-4-quinolinyl)amino]-3-[(alkylamino)methyl] [1,1'-biphenyl]-2-ols and N omega-oxides” (1986)

How the values were obtained:
Assay type in all cases: functional
Plasmodium berghei [1] = assay: Antimalarial activity as 60-day survivors in Plasmodium berghei infected mice (Mus musculus) after single 160mg/kg subcutaneous dose 72 hr post infection
Summary of the method: (§1)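 Mice were infected with a normal drug-sensitive Plasmodium berghei strain. At 72 h postinfection each received one subcutaneous dose of compound dissolved or suspended in peanut oil, in five-mouse groups per dose. The read-out was the number of mice alive at 60 days postinfection, which were scored as cured.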

Mus musculus [2] = assay: Antimalarial activity, administered as a single subcutaneous dose of 640 mg/kg, 72 hrs post infection measured as number of mice (Mus musculus) surviving at 60 days post infection; summary of the method: as §1
Plasmodium berghei [3] = assay: Antimalarial activity as 60-day survivors in infected mice (Mus musculus) after single 320mg/kg subcutaneous dose 72 hr post infection; summary of the method: as §1
Plasmodium berghei [4] = assay: Antimalarial activity in primary screen
Plasmodium berghei [5] = assay: Change in mean survival time for control (average of 6.2 days) versus treated mice (Mus musculus) 72 hrs after 80 mg/kg subcutaneous dose
Plasmodium berghei [6] = assay: Change in mean survival time for control (average 6.2 days) versus treated mice (Mus musculus) 72 hrs after 20 mg/kg subcutaneous dose
Plasmodium berghei [7] = assay: Change in mean survival time for control (average 6.2 days) versus treated mice (Mus musculus) 72 hrs after 640 mg/kg subcutaneous dose
Plasmodium berghei [8] = assay: Difference in mean survival time in mice (Mus musculus) (control = 6.2 days) after single 40mg/kg subcutaneous dose 72hr post infection
Plasmodium berghei [9] = assay: Change in mean survival time for control (average 6.2 days) versus treated mice (Mus musculus) 72 hrs after 320 mg/kg subcutaneous dose
Plasmodium berghei [10] = assay: Change in mean survival time for control (average 6.2 days) versus treated mice (Mus musculus) 72 hrs after 160 mg/kg subcutaneous dose
Mus musculus [11] = assay: Antimalarial activity, administered as a single subcutaneous dose of 80 mg/kg, 72 hrs post infection measured as number of mice (Mus musculus) surviving at 60 days post infection; summary of the method: as §1
Mus musculus [12] = assay: Antimalarial activity, administered as a single subcutaneous dose of 40 mg/kg, 72 hrs post infection measured as number of mice (Mus musculus) surviving at 60 days post infection; summary of the method: as §1
Plasmodium berghei [13] = assay: Change in mean survival time for control (average 6.2 days) versus treated mice (Mus musculus) 72 hrs after 10 mg/kg subcutaneous dose
Plasmodium berghei [14] = assay: Change in mean survival time for control (average 6.2 days) versus treated mice (Mus musculus) 72 hrs after […] subcutaneous dose
Plasmodium berghei [15] = assay: Change in mean survival time for control (average 6.2 days) versus treated mice (Mus musculus) 72 hrs after 5 mg/kg subcutaneous dose
Plasmodium berghei [16] = assay: Change in mean survival time for control (average 6.2 days) versus treated mice (Mus musculus) 72 hrs after […] subcutaneous dose

SMILES	No. of mice cured (Plasmodium berghei [1])	No. of mice cured (Mus musculus [2])	No. of mice cured (Plasmodium berghei [3])	ED30 (Plasmodium berghei [4])	Delta MST (Plasmodium berghei [5])	Delta MST (Plasmodium berghei [6])	Delta MST (Plasmodium berghei [7])	Delta MST (Plasmodium berghei [8])	Delta MST (Plasmodium berghei [9])	Delta MST (Plasmodium berghei [10])	No. of mice cured (Mus musculus [11])	No. of mice cured (Mus musculus [12])	Delta MST (Plasmodium berghei [13])	Delta MST (Plasmodium berghei [14])	Delta MST (Plasmodium berghei [15])	Delta MST (Plasmodium berghei [16])
CCN(CC)Cc1cc(Nc2cc[n+]([O-])c3cc(Cl)ccc23)ccc1O	3	3	5													
CCN(CC)Cc1cc(Nc2ccnc3cc(Cl)ccc23)cc(-c2ccc(O)cc2)c1O		1	2	320 mg/kg	4.8 days	-0.2 days	4.1 days	0.8 days	3.8 days	6.8 days						
CCN(CC)Cc1cc(Nc2ccnc3cc(Cl)ccc23)cc(-c2ccc(Cl)c(Cl)c2)c1O	4	3	5	22.7 mg/kg	33.4 days	15.7 days	10.9 days	23.7 days		21.4 days	4	3	0.9 days	-0.1 days	0.1 days	-0.3 days
Oc1c(CNC23CC4CC(CC(C4)C2)C3)cc(Nc2ccnc3cc(Cl)ccc23)cc1-c1ccc(Cl)cc1	4	2	5		23 days	7.5 days	19 days	18.5 days		39 days	4		0.1 days	-0.5 days	-0.3 days	-0.3 days
CCN(CC)Cc1cc(Nc2ccnc3cc(Cl)ccc23)cc(-c2ccccc2OC)c1O	2	5	2	74 mg/kg	14.9 days	6.2 days		9.4 days	37.9 days	18.9 days	2		2.6 days	-0.2 days	0.4 days	0.2 days
CC(C)(C)NCc1cc(C(C)(C)C)cc(-c2ccc(Cl)cc2)c1O	5	5	5		15.7 days	5.1 days		12.9 days								
CCN(CC)Cc1cc(Nc2ccnc3cc(Cl)ccc23)cc(-c2ccc(OC)cc2)c1O	2	5	3	112 mg/kg	12.4 days	4.3 days		7.3 days	28.9 days	16.1 days	1		2.9 days	0.5 days	1.3 days	0.1 days
CCN(CC)Cc1cc(Nc2ccnc3cc(Cl)ccc23)cc(CN(CC)CC)c1O [CYLCLOQUINE]	4	5	5			15.1 days		19.1 days			2		11.5 days			
CCN(CC)Cc1cc(Nc2ccnc3cc(Cl)ccc23)cc(-c2ccc(OC)c(OC)c2)c1O		1		927 mg/kg	5.4 days	1.2 days	13.1	3.8 days	12 days	8.6 days						
CCN(CC)Cc1cc(Nc2ccnc3cc(Cl)ccc23)cc(-c2ccc(SC)cc2)c1O		4	2	151 mg/kg	10 days	6.7 days	13.6 days	9.1 days	25.3 days	19.2 days			1.3 days	0.5 days	0.5 days	0.1 days
CCN(CC)Cc1cc(Nc2ccnc3cc(Cl)ccc23)cc(-c2ccccn2)c1O		3	3	160 mg/kg	7.8 days	2.6 days	25.3 days	3.8 days	15.8 days	11.2 days						
CCCCN(CCCC)Cc1cc(Nc2ccnc3cc(Cl)ccc23)cc(-c2ccc(Cl)cc2)c1O		3			12.6 days	4.6 days	34.4 days	8.2 days	24 days	17 days			2 days	0.4 days	0.2 days	0.2 days
CCN(CC)Cc1cc(Nc2ccnc3cc(Cl)ccc23)cc(-c2cc(OC)ccc2OC)c1O				9680 mg/kg	3.6 days	0 days	8.6 days	3.8 days	8.8 days	4 days						
CCN(CC)Cc1cc(Nc2ccnc3cc(Cl)ccc23)cc(-c2ccc(F)cc2)c1O				8.8 mg/kg			14.8 days	13.4 days		12.8 days		2				
CCN(CC)Cc1cc(Nc2ccnc3cc(Cl)ccc23)ccc1O.Cl	5	5	5			8.3 days		11.9 days			2		5.7 days			
Oc1c(CN2CCCC2)cc(Nc2ccnc3cc(Cl)ccc23)cc1-c1ccc(Cl)c(Cl)c1	4	3	3		30.2 days	8.3 days	33.9 days	18.5 days	25.9 days		1		0.1 days	-0.1 days		-0.1 days
CCN(CC)Cc1cc(Nc2ccnc3cc(Cl)ccc23)cc(-c2ccc(C)cc2)c1O				1530 mg/kg	6.5 days	3.3 days	20.5 days	4.5 days	14.5 days	9.7 days			1.6 days	0.4 days	0.4 days	0.4 days
CCN(CC)Cc1cc(Nc2ccnc3cc(Cl)ccc23)cc(-c2ccccc2F)c1O	2	5	5	26.8 mg/kg	26.2 days	16.4 days		18.4 days		33.1 days		1	12.8 days	0 days	4.4 days	0.4 days
